Tested on: larval zebrafish
Test: Battery of 10 behavioral assays in larval zebrafish
Format: in vivo, zebrafish (Danio rerio)
Conditions: for Haloperidol-like phenotype (zebrafish motor activity heat maps): Fig. 3b, three wells per drug
Summary of the method: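 7 d.p.f. Ekkwill larvae, 8–10 per well in E3, held 1 h at 25 °C, then given compound (<1% DMSO; DMSO-treated control wells) for 1 h at room temperature. Ten-assay battery of red/blue/violet light and 60/70 dB sound, IR-lit video; MI by frame differencing over 10,500 time points. Seven 2-fold concentrations, 12 wells each, triplicate days; magnitude = 5th-percentile-subtracted MI averaged over time.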

Row | Structure (SMILES) | Haloperidol-like phenotype (zebrafish motor activity heat maps) | other results
1 | O=C(CCCN1CCC(O)(c2ccc(Br)cc2)CC1)c1ccc(F)cc1 [BROMPERIDOL] | cause haloperidol-like phenotypes | –
2 | O=C(CCCN1CC=C(n2c(=O)[nH]c3ccccc32)CC1)c1ccc(F)cc1 [DROPERIDOL] | cause haloperidol-like phenotypes | –
3 | O=C(CCCN1CCC(O)(c2ccc(Cl)cc2)CC1)c1ccc(F)cc1 [Haloperidol] | – | MI magnitude (5 μM, 48 wells vs DMSO): increased MI magnitude at many points in the time series; Shape and average magnitude of the behavioral profile (lower concentrations (2.5–10 μM)): changed the shape of the behavioral profile without reducing its average magnitude; Motor activity (very high concentrations (20–80 μM)): reduced motor activity
4 | CN1c2ccccc2C(NCCCCCCC(=O)O)c2ccc(Cl)cc2S1(=O)=O (stereo not drawn) [Tianeptine] | – | Effect on behavioral profile (phenotypic distance from control animals) (reference set, seven concentrations): failed to show an effect
5 | c1ccc2c(c1)Nc1ccccc1S2 [phenothiazine] | cause haloperidol-like phenotypes | –
6 | CN1CCN(CCCN2c3ccccc3Sc3ccc(Cl)cc32)CC1 [prochlorperazine] | cause haloperidol-like phenotypes | –
7 | CSc1ccc2c(c1)N(CCC1CCCCN1C)c1ccccc1S2 (stereo not drawn) [thioridazine] | cause haloperidol-like phenotypes | –

Reference: PMC4912417 (Nature chemical biology, 2016)
